Data: ChEMBL document CHEMBL1123658, “1-(2-pyridinyl)piperazine derivatives with antianaphylactic, antibronchospastic, and mast cell stabilizing activities” (J Med Chem, 1987)

Experiments:
Cavia porcellus [1] = test: Antibronchospatic activity determined by histamine stimulated bronchospasm inhibition in guinea pigs after(i.v.) administration; format: functional, Bronchiole
How it was run: (§1)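 Guinea pigs, Konzett–Rössler preparation. Bronchospasm was induced with histamine. Compound was given iv (1 mL/kg) 1 min before the agonist, dissolved in saline or saline with slight excess HCl or CH3SO3H (pH 3.5–4). Three doses were tested in duplicate, chosen to give 20–90% inhibition. ID75 was read graphically from log dose–response curves.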

Rattus norvegicus [2] = test: Rat PCA Test(50% inhibition of spot areas)in the female albino rats after (ip) administration in 10% aqueous acacia gum; Value ranges from(42-57); format: functional; settings: read-out: ID50 (the source's name)
How it was run: (§2)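 Female albino rats (200–250 g) received intradermal ventral injections of rat anti-egg-albumin antiserum; donors were raised with egg albumin im plus H. pertussis ip, and serum was taken at 12 days. 24 h later, compound was given ip in 10% acacia gum (10 mL/kg), 10 rats/group. Challenge 30 min later was iv 0.3% egg albumin plus 1% Evans blue. Blued areas were measured 30 min after challenge.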

[3] = In vivo toxic effect was determined in mouse after intraperitoneal administration with 10% aqueous acacia gum; value ranges from 0.41-0.93; format: toxicity, organism-based; settings: ip
How it was run: (§3)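 Female albino mice (20-30 g), 10 animals per dose, dosed intraperitoneally with compound in solution or suspension; compounds tested as salts unless noted. Mortality was recorded over 7 days.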

[4] = In vivo toxic effect was determined in mouse after oral administration with 10% aqueous acacia gum;Value ranges from(1.30-1.80); format: toxicity, organism-based
How it was run: (§4)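 Female albino mice, 20-30 g. Compound given orally as solution or suspension in 10% aqueous acacia gum, 10 animals per dose. Deaths recorded over 7 days.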

[5] = In vivo toxic effect was determined in mouse after intraperitoneal administration with 10% aqueous acacia gum; value ranges from 0.54-0.99; format: toxicity, organism-based; settings: ip; how it was run: as §3
[6] = In vivo toxic effect was determined in mouse after oral administration with 10% aqueous acacia gum; value ranges from 0.94-1.65; format: toxicity, organism-based; how it was run: as §4
Cavia porcellus [7] = test: Antibronchospatic activity was determined by inhibition of histamine stimulated bronchospasm in guinea pigs after (iv) administration; format: functional, Bronchiole; how it was run: as §1
Rattus norvegicus [8] = test: Rat PCA Test(50% inhibition of spot areas)in the female albino rats after ip administration in 10% aqueous acacia gum; format: functional; settings: read-out: ID50 (the source's name)
How it was run: (§5)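 Antiserum came from female rats given 1% egg albumin in 0.9% NaCl intramuscularly plus Haemophilus pertussis vaccine (2 × 10^10 organisms) intraperitoneally, and was collected 12 days later. Recipient rats (200-250 g) got it intradermally at a ventral site. After 24 h, groups of 10 received vehicle or compound ip. At 30 min they were challenged iv with 0.3% egg albumin plus 1% Evans blue. Blued skin areas were measured 30 min later.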

[9] = In vivo toxic effect was determined in mouse after intraperitoneal administration with 10% aqueous acacia gum; value ranges from (0.47-0.85); format: toxicity, organism-based; settings: ip; how it was run: as §3
Rattus norvegicus [10] = test: Rat PCA Test(50% inhibition of spot areas)in the female albino rats after (ip) administration in 10% aqueous acacia gum; format: functional; settings: read-out: ID50 (the source's name); how it was run: as §2
[11] = In vivo toxicity in mouse after oral administration with 10% aqueous acacia gum; format: organism-based; how it was run: as §4
Rattus norvegicus [12] = test: Rat PCA Test(50% inhibition of spot areas)in the female albino rats after ip administration in 10% aqueous acacia gum; Value ranges from(26-134); format: functional; settings: read-out: ID50 (the source's name); how it was run: as §5
[13] = In vivo toxic effect was determined in mouse after intraperitoneal administration with 10% aqueous acacia gum; value ranges from 0.39-0.70; format: toxicity, organism-based; settings: ip; how it was run: as §3
Rattus norvegicus [14] = test: Rat PCA Test(50% inhibition of spot areas)in the female albino rats after (ip) administration in 10% aqueous acacia gum; value ranges from 164-246; format: functional; settings: read-out: ID50 (the source's name); how it was run: as §2
Rattus norvegicus [15] = test: Rat PCA Test(50% inhibition of spot areas)in the female albino rats after oral administration in 10% aqueous acacia gum; format: functional; settings: read-out: ID50 (the source's name)
How it was run: (§6)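 Female rats (200-250 g) were passively sensitized by ventral intradermal anti-egg-albumin antiserum. This was raised in rats by intramuscular 1% egg albumin plus ip H. pertussis vaccine, with serum taken at 12 days. After 24 h, groups of 10 were dosed orally with compound or vehicle (10 mL/kg). At 60 min, iv challenge used 0.3% egg albumin with 1% Evans blue. Blued areas were measured after 30 min.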

[16] = In vivo toxic effect was determined in mouse after intraperitoneal administration with 10% aqueous acacia gum; value ranges from 1.35-1.82; format: toxicity, organism-based; settings: ip; how it was run: as §3
Rattus norvegicus [17] = test: Rat PCA Test(50% inhibition of spot areas)in the female albino rats after (ip) administration in 10% aqueous acacia gum; value ranges from 145-288; format: functional; settings: read-out: ID50 (the source's name); how it was run: as §2
[18] = In vivo toxic effect was determined in mouse after oral administration with 10% aqueous acacia gum; value ranges from 3.08-6.27; format: toxicity, organism-based; how it was run: as §4
Rattus norvegicus [19] = test: Inhibition of mast cell degranulation was assessed in female albino rats at a dose of 45 umol/kg iv; format: functional
Rattus norvegicus [20] = test: Rat PCA Test(50% inhibition of spot areas)in the female albino rats after oral administration in 10% aqueous acacia gum; value ranges from 110-212; format: functional; settings: read-out: ID50 (the source's name); how it was run: as §6
Rattus norvegicus [21] = test: Rat PCA Test(50% inhibition of spot areas)in the female albino rats after (ip) administration in 10% aqueous acacia gum; value ranges from 57-142; format: functional; settings: read-out: ID50 (the source's name); how it was run: as §2
[22] = In vivo toxic effect was determined in mouse after intraperitoneal administration with 10% aqueous acacia gum; value ranges from 0.39-0.76; format: toxicity, organism-based; settings: ip; how it was run: as §3
Rattus norvegicus [23] = test: Rat PCA Test(50% inhibition of spot areas)in the female albino rats after oral administration in 10% aqueous acacia gum; value ranges from 161-222; format: functional; settings: read-out: ID50 (the source's name); how it was run: as §6
Rattus norvegicus [24] = test: Rat PCA Test(50% inhibition of spot areas)in the female albino rats after (ip) administration in 10% aqueous acacia gum; value ranges from 128-203; format: functional; settings: read-out: ID50 (the source's name); how it was run: as §2
Mus musculus = test: In vivo toxic effect was determined in mouse after intraperitoneal administration with 10% aqueous acacia gum; NA means poorly absorbed; format: toxicity, organism-based; settings: ip; how it was run: as §3
[25] = In vivo toxic effect was determined in mouse after oral administration with 10% aqueous acacia gum; value ranges from 4.50-5.90; format: toxicity, organism-based; how it was run: as §4
Rattus norvegicus [26] = test: Inhibition of mast cell degranulation was assessed in female albino rats at a dose of 50 umol/kg iv; format: functional

In the case of CC(=O)c1ccc(NC(=O)CCN2CCN(c3ccccn3)CC2)cc1.Cl.Cl, the ID75 (Cavia porcellus [1]) is reported as 0.02 µM/kg, the ED50 (Rattus norvegicus [2]) is reported as 49 µmol/kg and the LD50 [3] is reported as 480 µmol/kg. For the same molecule, the LD50 [4] was 1500 µmol/kg.
Work on CC(=O)c1cccc(NC(=O)CCN2CCN(c3ccccn3)CC2)c1.Cl.Cl yielded an ID75 (Cavia porcellus [1]) of 0.2 µM/kg, an LD50 [5] of 680 µmol/kg and an LD50 [6] of 1110 µmol/kg.
CCCCOc1cc(C(=O)NCCN2CCN(c3ccccn3)CC2)c2ccccc2n1.Cl.Cl showed an ID75 (Cavia porcellus [7]) of 8.15 µM/kg, an ED50 (Rattus norvegicus [8]) greater than 175 µmol/kg and an LD50 [9] of 540 µmol/kg.
In the case of COc1cccc(N2CCN(CCC(=O)Nc3ccccc3[N+](=O)[O-])CC2)n1.Cl, the ID75 (Cavia porcellus [1]) is reported as 0.52 µM/kg, the ED50 (Rattus norvegicus [10]) is reported as greater than 237 µmol/kg and the LD50 [11] is reported as greater than 7100 µmol/kg.
In the case of Cc1cc([N+](=O)[O-])cc(C)c1C(=O)NCCN1CCN(c2ccccn2)CC1.Cl.Cl, the ID75 (Cavia porcellus [1]) is reported as 4.6 µM/kg, the ED50 (Rattus norvegicus [12]) is reported as 78 µmol/kg and the LD50 [13] is reported as 530 µmol/kg.
With NC(=O)Nc1ccc(NC(=O)CCN2CCN(c3ccccn3)CC2)cc1 the ID75 (Cavia porcellus [1]) was 0.25 µM/kg, the ED50 (Rattus norvegicus [14]) was 194 µmol/kg and the ED50 (Rattus norvegicus [15]) was greater than 271 µmol/kg. For the same molecule, the LD50 [11] was greater than 8100 µmol/kg.
Molecule COC(=O)CC(C)N1CCN(c2ccccn2)CC1.O=C(O)/C=C\C(=O)O.O=C(O)/C=C\C(=O)O (centres undefined) has an ID75 (Cavia porcellus [1]) of 2.37 µM/kg, an ED50 (Rattus norvegicus [10]) greater than 404 µmol/kg and an LD50 [16] of 1350 µmol/kg.
COc1cccc(N2CCN(CCC(=O)Nc3ccc([N+](=O)[O-])cc3)CC2)n1.Cl showed an ID75 (Cavia porcellus [1]) of 0.16 µM/kg, an ED50 (Rattus norvegicus [17]) of 204 µmol/kg and an LD50 [18] of 4390 µmol/kg.
CC(=O)Nc1ccc(NC(=O)CCN2CCN(c3ccccn3)CC2)cc1.Cl.Cl gave an inhibition in vivo at 45 µmol/kg (Rattus norvegicus [19]) of 29%, an ID75 (Cavia porcellus [1]) of 0.97 µM/kg and an ED50 (Rattus norvegicus [20]) of 153 µmol/kg. It also gave an ED50 (Rattus norvegicus [21]) of 90 µmol/kg and an LD50 [11] greater than 6810 µmol/kg.
Molecule Cc1cc(N)cc(C)c1C(=O)NCCN1CCN(c2ccccn2)CC1.Cl has an ID75 (Cavia porcellus [1]) of 5.27 µM/kg, an ED50 (Rattus norvegicus [8]) greater than 167 µmol/kg and an LD50 [22] of 550 µmol/kg.
Cl.Cl.O=C(CCN1CCN(c2ccccn2)CC1)Nc1ccc(O)cc1 gave an ID75 (Cavia porcellus [1]) of 0.49 µM/kg, an ED50 (Rattus norvegicus [23]) of 189 µmol/kg and an ED50 (Rattus norvegicus [24]) of 161 µmol/kg. For the same molecule, the LD50 (Mus musculus) was “Not Active”, the LD50 [25] was 5200 µmol/kg and the inhibition in vivo at 50 µmol/kg (Rattus norvegicus [26]) was 64%.
For NS(=O)(=O)c1ccc(NC(=O)CCN2CCN(c3ccccn3)CC2)cc1, the ID75 (Cavia porcellus [1]) was 0.19 µM/kg, the ED50 (Rattus norvegicus [10]) was greater than 257 µmol/kg and the LD50 [11] was greater than 7700 µmol/kg. The LD50 (Mus musculus) was “Not Active”.
